The term inhibition denotes the relative decrease from the control value, in per cent.

From ChEMBL document CHEMBL1926630, “Structure-activity relationships of chalcone analogs as potential inhibitors of ADP- and collagen-induced platelet aggregation” (2011) come the findings set out here.

Experiment [1] in a line: Antiplatelet activity against New Zealand white rabbit platelets assessed as inhibition of ADP-induced platelet aggregation at 50 ug/mL treated 2 mins before ADP challenge measured after 4 mins by turbidimetric analysis. It counts as functional. Conditions: Oryctolagus cuniculus. The procedure, abridged: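 Washed platelets from ear-vein blood (acid-citrate dextrose), washed in Ca²⁺-free Tyrode's with BSA, heparin and apyrase, resuspended in Tyrode's with 1 mM Ca²⁺ at 2.5 × 10⁸/mL. Stirred at 900 rpm, preincubated 2 min at 37 °C with compound or vehicle (DMSO, final 0.5%), then challenged with 20 μM ADP. Maximal light-transmission rise within 4 min; inhibition computed versus vehicle.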

Experiment [2] can be described thus: Antiplatelet activity against New Zealand white rabbit platelets assessed as inhibition of collagen-induced platelet aggregation at 50 ug/mL treated 2 mins before collagen challenge measured after 4 mins by turbidimetric analysis. It counts as functional. Conditions: Oryctolagus cuniculus. In outline: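 Rabbit washed platelets (EDTA-treated PRP, washed in Ca²⁺-free Tyrode's with BSA, heparin and apyrase at 37 °C for 20 min) were resuspended in 1 mM Ca²⁺ Tyrode's at 2.5 × 10⁸/mL. Compound or DMSO vehicle (final 0.5%) was added for 2 min at 37 °C with 900 rpm stirring before collagen. Read-out was peak transmission increase within 4 min, expressed as inhibition relative to vehicle.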

As for `COc1ccc(/C=C/C(=O)c2ccc(OCC=C(C)C)cc2O)c(OC)c1OC`, the inhibition at 50 µg/mL in experiment [1] is 21.4%; in experiment [2], 12.6%.

`Cc1ccsc1/C=C/C(=O)c1cc(CN2CCOCC2)c(O)c(CN2CCOCC2)c1`: the inhibition at 50 µg/mL in experiment [1] was determined as 24.9%; in experiment [2], 50%.

For the compound `CCOc1cc(O)c(C(=O)/C=C/c2ccccc2)cc1CN1CCOCC1`, the inhibition at 50 µg/mL in experiment [1] worked out at 39.3%; in experiment [2], 2.3%.

In the case of `Cc1ccsc1/C=C/C(=O)c1cccc(O)c1CN1CCOCC1`, the figures for the inhibition at 50 µg/mL in experiment [1] and in experiment [2] were 79.1% and 65.5%, respectively.

As to `CC(C)Oc1ccc(C(=O)/C=C/c2cccs2)c(O)c1CN1CCOCC1`, the inhibition at 50 µg/mL is 29% in experiment [1] and 3.2% in experiment [2].

Consider `CC(C)=CCOc1ccc(C(=O)/C=C/c2ccc3c(c2)OCO3)c(O)c1`, for which the inhibition at 50 µg/mL is 20% in experiment [1] and 17.3% in experiment [2].

On to `COc1cc(/C=C/C(=O)c2ccc(OCC=C(C)C)cc2O)cc(OC)c1`, for which the values for the inhibition at 50 µg/mL in experiment [1] and in experiment [2] were 20.7% and 8.7%, respectively.

In the case of `C=CCOc1ccc(C(=O)/C=C/c2ccc(OC)c(OC)c2OC)c(O)c1`, the inhibition at 50 µg/mL in experiment [1] turned out to be 26.4%; in experiment [2], 14.9%.

With `O=C(/C=C/c1ccccn1)c1ccc(CN2CCOCC2)c(O)c1CN1CCOCC1`, the inhibition at 50 µg/mL in experiment [1] and in experiment [2] was 100% in each case.

In the case of `COc1ccc(/C=C/C(=O)c2cc(CN3CCOCC3)c(OC)cc2O)cc1`, the inhibition at 50 µg/mL in experiment [1] is 36.7%; in experiment [2] it was 7.1%.

Consider `O=C(/C=C/c1ccccn1)c1ccc(O)c(CN2CCOCC2)c1O`, for which the inhibition at 50 µg/mL in experiment [1] came out at 100%; in experiment [2] it was 12.5%.

For the compound `CC(C)=CCOc1ccc(C(=O)/C=C/c2sccc2C)c(O)c1CN1CCOCC1`, the results for the inhibition at 50 µg/mL in experiment [1] and in experiment [2] were 14.2% and 11.1%, respectively.

As to `Cc1ccsc1/C=C/C(=O)c1ccc(O)c(CN2CCOCC2)c1`, the inhibition at 50 µg/mL was determined as 21.4% in experiment [1] and 12.5% in experiment [2].

`O=C(/C=C/c1ccncc1)c1ccc(CN2CCOCC2)c(O)c1`: the inhibition at 50 µg/mL in experiment [1] and in experiment [2] was 100% in each case.

As to `COc1cc(OC)c(OC)cc1/C=C/C(=O)c1ccc(OCC=C(C)C)cc1O`, the figures for the inhibition at 50 µg/mL in experiment [1] and in experiment [2] were 15.7% and 4%, respectively.

For the compound `C=CCOc1ccc(C(=O)/C=C/c2ccc(OC)cc2OC)c(O)c1`, the inhibition at 50 µg/mL in experiment [1] came to 35.2%; in experiment [2], 53.4%.

Consider `C=CCOc1ccc(C(=O)/C=C/c2cccc(OC)c2OC)c(O)c1`, for which the inhibition at 50 µg/mL in experiment [1] was 30.8%; in experiment [2], 44.7%.

With `CCOc1cc(O)c(C(=O)/C=C/c2sccc2C)cc1CN1CCOCC1`, the inhibition at 50 µg/mL in experiment [1] came to 32.3%; in experiment [2], 0%.

Consider `CC(C)=CCOc1ccc(C(=O)/C=C/c2ccccc2)c(O)c1` [CORDOIN], for which the inhibition at 50 µg/mL amounted to 16.4% in experiment [1] and 6.3% in experiment [2].

With `C=CCOc1ccc(C(=O)/C=C/c2cc(OC)cc(OC)c2)c(O)c1`, the inhibition at 50 µg/mL was 30.8% in experiment [1] and 13.4% in experiment [2].

Turning to `C=CCOc1ccc(C(=O)/C=C/c2ccc3c(c2)OCO3)c(O)c1`, the inhibition at 50 µg/mL was determined as 21.4% in experiment [1] and 7.9% in experiment [2].

As to `O=C(/C=C/c1cccs1)c1cccc(O)c1CN1CCOCC1`, the inhibition at 50 µg/mL amounted to 100% in experiment [1] and 83.5% in experiment [2].

For `O=C(/C=C/c1ccccn1)c1ccc(CN2CCOCC2)c(O)c1`, the inhibition at 50 µg/mL stood at 100% in experiment [1] and 98.4% in experiment [2].

As for `O=C(/C=C/c1cccnc1)c1ccc(O)c(CN2CCOCC2)c1`, the inhibition at 50 µg/mL in experiment [1] came to 100%; in experiment [2] it was 56.4%.

Turning to `C=CCOc1ccc(C(=O)/C=C/c2cc(OC)c(OC)c(OC)c2)c(O)c1`, the inhibition at 50 µg/mL in experiment [1] was found to be 70.4%; in experiment [2] it was 43.2%.

For the compound `O=C(/C=C/c1ccco1)c1ccc(O)c(CN2CCOCC2)c1`, the inhibition at 50 µg/mL in experiment [1] turned out to be 18.4%; in experiment [2], 4.7%.

On to `COc1ccc(C(=O)/C=C/c2ccccn2)c(O)c1CN1CCOCC1`, for which the inhibition at 50 µg/mL in experiment [1] came to 100%; in experiment [2], 93.7%.

Consider `COc1ccc(/C=C/C(=O)c2cccnc2)c(CN2CCCCC2)c1O`, for which the inhibition at 50 µg/mL was 100% in experiment [1] and 98.4% in experiment [2].

On to `O=C(/C=C/c1cccs1)c1ccc(O)c(CN2CCOCC2)c1`, for which the inhibition at 50 µg/mL turned out to be 23.4% in experiment [1] and 25% in experiment [2].

On to `CC(C)Oc1cc(O)c(C(=O)/C=C/c2cccs2)cc1CN1CCOCC1`, for which the inhibition at 50 µg/mL in experiment [1] worked out at 23.4%; in experiment [2], 0%.

As to `CCOc1cc(O)c(C(=O)/C=C/c2cccnc2)cc1CN1CCOCC1`, the inhibition at 50 µg/mL was found to be 100% in experiment [1] and 46.9% in experiment [2].

Regarding `COc1cc(O)c(C(=O)/C=C/c2ccco2)cc1CN1CCOCC1`, the inhibition at 50 µg/mL in experiment [1] worked out at 17.2%; in experiment [2], 19.7%.

For the compound `C=CCOc1ccc(C(=O)/C=C/c2ccccc2)c(O)c1`, the results for the inhibition at 50 µg/mL in experiment [1] and in experiment [2] were 25.6% and 6.3%, respectively.

As for `COc1ccc(/C=C/C(=O)c2ccc(OCC=C(C)C)cc2O)cc1O`, the inhibition at 50 µg/mL in experiment [1] was found to be 23%; in experiment [2], 13.4%.

On to `COc1cc(/C=C/C(=O)c2ccc(OCC=C(C)C)cc2O)cc(OC)c1OC`, for which the inhibition at 50 µg/mL is 27.1% in experiment [1] and 7.9% in experiment [2].

For the compound `C=CCOc1ccc(C(=O)/C=C/c2cc(OC)ccc2OC)c(O)c1`, the inhibition at 50 µg/mL in experiment [1] amounted to 33.6%; in experiment [2], 57.2%.

For `O=C(/C=C/c1ccco1)c1cccc(O)c1CN1CCOCC1`, the figures for the inhibition at 50 µg/mL in experiment [1] and in experiment [2] were 100% and 60.8%, respectively.

Regarding `COc1ccc(/C=C/C(=O)c2ccco2)c(CN2CCCCC2)c1O`, the figures for the inhibition at 50 µg/mL in experiment [1] and in experiment [2] were 100% and 93.7%, respectively.

For the compound `COc1cccc(/C=C/C(=O)c2ccc(OCC=C(C)C)cc2O)c1OC`, the inhibition at 50 µg/mL in experiment [1] stood at 21.3%; in experiment [2] it was 19.7%.

With `COc1ccc(/C=C/C(=O)c2cccc(C)c2)c(CN2CCOCC2)c1O`, the inhibition at 50 µg/mL in experiment [1] is 100%; in experiment [2] it was 78%.

Regarding `C=CCOc1ccc(C(=O)/C=C/c2cc(OC)c(OC)cc2OC)c(O)c1`, the figures for the inhibition at 50 µg/mL in experiment [1] and in experiment [2] were 21.6% and 0%, respectively.

On to `O=C(/C=C/c1ccncc1)c1ccc(O)c(CN2CCOCC2)c1`, for which the inhibition at 50 µg/mL in experiment [1] is 100%; in experiment [2] it was 79.4%.

Consider `COc1ccc(OC)c(/C=C/C(=O)c2ccc(OCC=C(C)C)cc2O)c1`, for which the figures for the inhibition at 50 µg/mL in experiment [1] and in experiment [2] were 22.8% and 14.9%, respectively.

For `O=C(/C=C/c1ccccc1)c1ccc(O)c(CN2CCOCC2)c1`, the figures for the inhibition at 50 µg/mL in experiment [1] and in experiment [2] were 34.2% and 20.3%, respectively.

As for `C=CCOc1ccc(C(=O)/C=C/c2ccc(OC)cc2)c(O)c1`, the inhibition at 50 µg/mL in experiment [1] worked out at 24.9%; in experiment [2], 5.5%.

Turning to `COc1ccc(/C=C/C(=O)c2ccc(OCC=C(C)C)cc2O)cc1OC`, the inhibition at 50 µg/mL in experiment [1] was determined as 24.3%; in experiment [2], 10.3%.

As to `CCOc1cc(O)c(C(=O)/C=C/c2ccccn2)cc1CN1CCOCC1`, the inhibition at 50 µg/mL in experiment [1] turned out to be 100%; in experiment [2], 43%.

Turning to `COc1ccc(/C=C/C(=O)c2ccc(OCC=C(C)C)cc2O)cc1`, the inhibition at 50 µg/mL was found to be 25.7% in experiment [1] and 17.3% in experiment [2].

`CCOc1cc(O)c(C(=O)/C=C/c2ccc(C)o2)cc1CN1CCOCC1`: the inhibition at 50 µg/mL in experiment [1] came out at 16.5%; in experiment [2] it was 0%.

Turning to `Cc1ccc(/C=C/C(=O)c2ccc(O)c(CN3CCOCC3)c2)o1`, the inhibition at 50 µg/mL in experiment [1] was determined as 12.8%; in experiment [2], 0%.

For the compound `O=C(/C=C/c1cccnc1)c1ccc(CN2CCOCC2)c(O)c1`, the inhibition at 50 µg/mL stood at 100% in experiment [1] and 95.3% in experiment [2].

Regarding `COc1ccc(/C=C/C(=O)c2cccs2)c(CN2CCCCC2)c1O`, the inhibition at 50 µg/mL in experiment [1] is 100%; in experiment [2], 95.2%.

Turning to `COc1cc(O)c(C(=O)/C=C/c2cccs2)cc1CN1CCOCC1`, the figures for the inhibition at 50 µg/mL in experiment [1] and in experiment [2] were 26.4% and 11.1%, respectively.

For the compound `COc1cc(O)c(C(=O)/C=C/c2ccccc2)cc1CN1CCOCC1`, the inhibition at 50 µg/mL in experiment [1] was 97.2%; in experiment [2] it was 29.2%.

Take `COc1cc(O)c(C(=O)/C=C/c2cccnc2)cc1CN1CCOCC1`: the results for the inhibition at 50 µg/mL in experiment [1] and in experiment [2] were 100% and 96.1%, respectively.

On to `O=C(/C=C/c1ccccn1)c1cc(CN2CCOCC2)c(O)c(CN2CCOCC2)c1`, for which the inhibition at 50 µg/mL in experiment [1] was 100%; in experiment [2], 78.6%.

With `CCOc1cc(O)c(C(=O)/C=C/c2ccco2)cc1CN1CCOCC1`, the inhibition at 50 µg/mL amounted to 22.5% in experiment [1] and 0% in experiment [2].

Regarding `O=C(/C=C/c1ccccn1)c1ccc(O)c(CN2CCOCC2)c1`, the results for the inhibition at 50 µg/mL in experiment [1] and in experiment [2] were 99.3% and 63.5%, respectively.

For `O=C(/C=C/c1ccccc1)c1cccc(O)c1CN1CCOCC1`, the inhibition at 50 µg/mL in experiment [1] stood at 100%; in experiment [2] it was 89.8%.

Turning to `COc1ccc(/C=C/C(=O)c2ccc(C)cc2)c(CN2CCOCC2)c1O`, the inhibition at 50 µg/mL in experiment [1] stood at 99.3%; in experiment [2] it was 57.6%.

Regarding `COc1ccc(/C=C/C(=O)c2ccc(OCC=C(C)C)cc2O)c(OC)c1`, the inhibition at 50 µg/mL in experiment [1] was 42.7%; in experiment [2], 39.2%.
